From ChEMBL document CHEMBL1127606, “HIV-1 reverse transcriptase inhibitor design using artificial neural networks” (1994)
Each block holds one compound with its values, some of them ahead of it. Calls of active or inactive are those of the source. No cut-off for these calls is given here.

Key:
[1] = target: Human immunodeficiency virus type 1 reverse transcriptase (Human immunodeficiency virus 1) (UniProt Q72547); assay: Inhibition of HIV-1 reverse transcriptase; - = inactive
MT4 [2] = assay: Content of viable cells at 10e-5 concentration of compound was tested on MT-4 cells infected by […]; assay type: functional, Homo sapiens
How it was run: (§1)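 Anti-HIV viable-cell assay: MT-4 lymphocytes infected with cell-free fluid from chronically HIV-1-infected H9/IIIB cultures at 0.05–0.1 log10 EPCD50 per cell. They were cultured 7 days with compound at 10^-4 or 10^-5 M. Viable cells were counted by 0.25% trypan blue exclusion and reported as % viable cells.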

MT4 [3] = assay: RT activity in culture fluid at 10e-4 concentration of compound was tested on MT-4 cells infected by […]; assay type: cell-based
How it was run: (§2)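 RT assay: infected MT-4 cells (H9/IIIB-derived HIV-1, 0.05–0.1 log10 EPCD50 per cell) were cultured 7 days with compound at 10^-4 or 10^-5 M. Reverse transcriptase activity in the culture fluid was measured and expressed as % of untreated infected control.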

MT4 [4] = assay: Cytotoxic concentration for 50% death of uninfected MT-4 cell culture
MT4 [5] = assay: Antigen p24 content in culture fluid at 10e-5 concentration of compound was tested on MT-4 cells infected by […]; assay type: functional, Homo sapiens
How it was run: (§3)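 p24 assay: MT-4 cultures were infected with HIV-1 from chronically infected H9/IIIB cultures (0.05–0.1 log10 EPCD50 per cell) and held 7 days with compound at 10^-4 or 10^-5 M. Virus production was measured as p24 antigen in culture fluid by immunoenzymatic assay, in ng/mL.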

MT4 [6] = assay: Number of infected cells at 10e-4 concentration of compound was tested on MT-4 cells infected by […]; assay type: functional, Homo sapiens
How it was run: (§4)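 Infected-cell count: HIV-1 (H9/IIIB-derived fluid, 0.05–0.1 log10 EPCD50 per cell) was used to infect MT-4 lymphocytes, which were then grown 7 days with compound at 10^-4 or 10^-5 M. Cells expressing viral antigens on their surface membranes were scored by indirect immunofluorescence with anti-HIV-1 antibodies, as % of cells.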

MT4 [7] = assay: Antigen p24 content in culture fluid at 10e-4 concentration of compound was tested on MT-4 cells infected by […]; assay type: functional, Homo sapiens; how it was run: as §3
MT4 [8] = assay: Number of infected cells at 10e-5 concentration of compound was tested on MT-4 cells infected by […]; assay type: functional, Homo sapiens; how it was run: as §4
MT4 [9] = assay: RT activity in culture fluid at 10e-5 concentration of compound was tested on MT-4 cells infected by […]; assay type: cell-based; how it was run: as §2
MT4 [10] = assay: Content of viable cells at 10e-4 concentration of compound was tested on MT-4 cells infected by […]; assay type: functional, Homo sapiens; how it was run: as §1
MT4 [11] = assay: Cytotoxic concentration for 50% death of MT-4 cell culture infected by HIV-1/ IIIB; assay type: functional, Homo sapiens

Activity [1]: inactive
SMILES: Cc1cn([C@@H]2O[C@H](CO)C[C@H]2F)c(=O)[nH]c1=O

Activity [1]: inactive
SMILES: CC(=O)O[C@H]1C=C[C@H](n2cc(C)c(=O)[nH]c2=O)O[C@@H]1CO

Activity [1]: inactive
SMILES: CC(=O)N[C@@H]1C=C[C@H](n2cc(C)c(=O)[nH]c2=O)O[C@@H]1CO

Activity [1]: inactive
SMILES: CC(=O)N[C@@H]1C=C[C@@H](n2cc(C)c(=O)[nH]c2=O)OC1

Activity [1]: inactive
SMILES: Nc1nc(=O)n(C2OC(CO)CC2F)cc1F (stereo unspecified)

SMILES: COC1=NC(CC(C)=O)N=C(OC)C1(CC(O)CO)[N+](=O)[O-] (stereo unspecified)
Viable cells (MT4 [2]): 52.1%
RT activity (MT4 [3]): 84.3%
CTC50 (MT4 [4]): 0.058 M
Antigen p24 content (MT4 [5]): 1.87 ng/mL
No. of infected cells (MT4 [6]): 19.7%
Antigen p24 content (MT4 [7]): 1.92 ng/mL
No. of infected cells (MT4 [8]): 12.6%
RT activity (MT4 [9]): 82.5%
Viable cells (MT4 [10]): 37.3%

Activity [1]: inactive
SMILES: O=c1ccn(C2OC(CO)C(F)C2F)c(=O)[nH]1 (stereo unspecified)

Activity [1]: inactive
SMILES: Cc1cn([C@@H]2O[C@H](CO)[C@@H](N=[N+]=[N-])[C@H]2F)c(=O)[nH]c1=O

Activity [1]: inactive
SMILES: Cc1cn(C2C=C[C@@H](N=[N+]=[N-])CO2)c(=O)[nH]c1=O (single isomer, unassigned)

Activity [1]: inactive
SMILES: CC(=O)N[C@@H]1C=C[C@@H](n2cc(C)c(=O)[nH]c2=O)O[C@@H]1CO

Activity [1]: inactive
SMILES: COC(=O)C(Cc1ccccc1)NP(=O)(NC(Cc1ccccc1)C(=O)OC)OCC1OC(n2cc(C)c(=O)[nH]c2=O)CC1F (stereo unspecified)

Activity [1]: inactive
SMILES: O=c1ccn(C2OC(CO)CC2F)c(=O)[nH]1 (stereo unspecified)

Activity [1]: inactive
SMILES: Cc1cn([C@@H]2O[C@H](CO)C=C2F)c(=O)[nH]c1=O

Activity [1]: inactive
SMILES: CCc1cc(CCN2C(=O)c3ccccc3C2=O)c(O)nc1C

Activity [1]: inactive
SMILES: CC(=O)O[C@H]1C=C[C@@H](n2cc(C)c(=O)[nH]c2=O)OC1

Activity [1]: inactive
SMILES: CC(=O)OC[C@H]1O[C@H](n2cc(C)c(=O)[nH]c2=O)C=C[C@@H]1OC(C)=O

SMILES: COc1nc(CC(C)=O)nc(OC)c1CC(O)CO (stereo unspecified)
CTC50 (MT4 [11]): 78 µM

Activity [1]: inactive
SMILES: COC(=O)C(NP(=O)(OCC1OC(n2cc(C)c(=O)[nH]c2=O)CC1F)OCC(Cl)(Cl)Cl)C(C)C (stereo unspecified)

Activity [1]: inactive
SMILES: Cc1cn([C@H]2C=C[C@@H](N=[N+]=[N-])[C@@H](CO)O2)c(=O)[nH]c1=O

Activity [1]: inactive
SMILES: Cc1cn(C2C=C[C@H](O)[C@@H](CO)O2)c(=O)[nH]c1=O (single isomer, unassigned)

Activity [1]: inactive
SMILES: Cc1cn(C2C=C[C@@H](O)[C@@H](CO)O2)c(=O)[nH]c1=O (single isomer, unassigned)

Activity [1]: inactive
SMILES: Cc1cn([C@@H]2C=C[C@@H](N=[N+]=[N-])[C@@H](CO)O2)c(=O)[nH]c1=O

SMILES: COC1=NC(OC)=C([N+](=O)[O-])C(CC(C)=O)N1CC(O)CO (stereo unspecified)
Viable cells (MT4 [2]): 83.2%
RT activity (MT4 [3]): 20.9%
CTC50 (MT4 [4]): 0.0466 M
Antigen p24 content (MT4 [5]): 0.77 ng/mL
No. of infected cells (MT4 [6]): 3.6%
Antigen p24 content (MT4 [7]): 0.87 ng/mL
No. of infected cells (MT4 [8]): 2.8%
RT activity (MT4 [9]): 18.7%
Viable cells (MT4 [10]): 85.1%

SMILES: Cc1cn([C@H]2C[C@H](N=[N+]=[N-])[C@@H](CO)O2)c(=O)[nH]c1=O [ZIDOVUDINE]
Viable cells (MT4 [2]): 69.7%
RT activity (MT4 [3]): 19.2%
CTC50 (MT4 [4]): 0.0053 M
Antigen p24 content (MT4 [5]): 0.68 ng/mL
No. of infected cells (MT4 [6]): 2.9%
Antigen p24 content (MT4 [7]): 0.82 ng/mL
No. of infected cells (MT4 [8]): 2.1%
RT activity (MT4 [9]): 17%
Viable cells (MT4 [10]): 78.6%

Activity [1]: inactive
SMILES: COC(=O)C(C)NP(=O)(OCC1OC(n2cc(C)c(=O)[nH]c2=O)CC1F)OCC(Cl)(Cl)Cl (stereo unspecified)

Activity [1]: inactive
SMILES: O=c1ccn(C2OC(CO)C=C2F)c(=O)[nH]1 (stereo unspecified)

Activity [1]: inactive
SMILES: Cc1cn([C@@H]2C=CC(O)CO2)c(=O)[nH]c1=O (single isomer, unassigned)
